Reference: ChEMBL document CHEMBL4118144, “Design, Synthesis, and Testing of Potent, Selective Hepsin Inhibitors via Application of an Automated Closed-Loop Optimization Platform” (J Med Chem, 2018)

Tests used:
Tryptase (Homo sapiens) = Tryptase (Homo sapiens) (UniProt Q9BZJ3+Q15661+Q9NRR2); assay: Inhibition of recombinant full length human tryptase usingZ-Gly-Pro-Arg-AMC as substrate at 1 uM after 60 mins by fluorescence spectrophotometric method relative to control; type: protein assay
Summary of the method: (§1)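 Panel of ten serine proteases; percent inhibition read at compound concentrations of 1 µM and 10 µM, each value the mean of 2 experiments.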

[1] = molecular target: T1, Cathepsin G (Homo sapiens) (UniProt P08311); assay: Inhibition of human cathepsin G using Suc-Ala-Ala-Pro-Phe-AMC as substrate at 1 uM after 30 mins by fluorescence spectrophotometric method relative to control; summary of the method: as §1
T1 sequence (whole entry): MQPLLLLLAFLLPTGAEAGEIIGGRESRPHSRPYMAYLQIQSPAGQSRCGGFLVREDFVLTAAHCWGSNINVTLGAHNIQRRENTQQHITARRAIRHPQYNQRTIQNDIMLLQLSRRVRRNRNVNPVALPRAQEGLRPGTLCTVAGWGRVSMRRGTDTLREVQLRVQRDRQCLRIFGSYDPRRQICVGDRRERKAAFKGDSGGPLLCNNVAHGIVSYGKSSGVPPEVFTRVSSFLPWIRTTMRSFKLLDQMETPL

[2] = molecular target: Prothrombin (Homo sapiens) (UniProt P00734); assay: Inhibition of human thrombin using Z-Gly-Pro-Arg-AMC as substrate at 10 uM after 60 mins by fluorescence spectrophotometric method relative to control; summary of the method: as §1
[3] = Half life in mouse liver microsomes at 3 uM preincubated for 5 mins followed by NADPH addition by LC-MS/MS analysis; type: ADME, microsome
Chymase (Homo sapiens) = molecular target: T2, Chymase (Homo sapiens) (UniProt P23946); assay: Inhibition of human chymase using Suc-Ala-Ala-Pro-Phe-AMC as substrate at 1 uM after 120 mins by fluorescence spectrophotometric method relative to control; summary of the method: as §1
T2 sequence (whole entry): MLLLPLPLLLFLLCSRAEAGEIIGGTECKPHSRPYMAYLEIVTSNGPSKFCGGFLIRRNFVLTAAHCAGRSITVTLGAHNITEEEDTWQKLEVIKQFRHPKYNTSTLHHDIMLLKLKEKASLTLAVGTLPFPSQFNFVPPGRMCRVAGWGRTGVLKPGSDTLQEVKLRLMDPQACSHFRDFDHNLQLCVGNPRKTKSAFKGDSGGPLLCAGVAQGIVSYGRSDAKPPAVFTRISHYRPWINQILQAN

[4] = molecular target: Coagulation factor X (Homo sapiens) (UniProt P00742); assay: Inhibition of factor 10a (unknown origin) at 10 uM after 15 mins by fluorescence assay relative to control; summary of the method: as §1
[5] = molecular target: T3, Suppressor of tumorigenicity 14 protein (Homo sapiens) (UniProt Q9Y5Y6); assay: Inhibition of matriptase (unknown origin) using BOC-QAR-AMC as substrate at 1 uM after 15 mins by fluorescence assay relative to control; summary of the method: as §1
T3 sequence (whole entry): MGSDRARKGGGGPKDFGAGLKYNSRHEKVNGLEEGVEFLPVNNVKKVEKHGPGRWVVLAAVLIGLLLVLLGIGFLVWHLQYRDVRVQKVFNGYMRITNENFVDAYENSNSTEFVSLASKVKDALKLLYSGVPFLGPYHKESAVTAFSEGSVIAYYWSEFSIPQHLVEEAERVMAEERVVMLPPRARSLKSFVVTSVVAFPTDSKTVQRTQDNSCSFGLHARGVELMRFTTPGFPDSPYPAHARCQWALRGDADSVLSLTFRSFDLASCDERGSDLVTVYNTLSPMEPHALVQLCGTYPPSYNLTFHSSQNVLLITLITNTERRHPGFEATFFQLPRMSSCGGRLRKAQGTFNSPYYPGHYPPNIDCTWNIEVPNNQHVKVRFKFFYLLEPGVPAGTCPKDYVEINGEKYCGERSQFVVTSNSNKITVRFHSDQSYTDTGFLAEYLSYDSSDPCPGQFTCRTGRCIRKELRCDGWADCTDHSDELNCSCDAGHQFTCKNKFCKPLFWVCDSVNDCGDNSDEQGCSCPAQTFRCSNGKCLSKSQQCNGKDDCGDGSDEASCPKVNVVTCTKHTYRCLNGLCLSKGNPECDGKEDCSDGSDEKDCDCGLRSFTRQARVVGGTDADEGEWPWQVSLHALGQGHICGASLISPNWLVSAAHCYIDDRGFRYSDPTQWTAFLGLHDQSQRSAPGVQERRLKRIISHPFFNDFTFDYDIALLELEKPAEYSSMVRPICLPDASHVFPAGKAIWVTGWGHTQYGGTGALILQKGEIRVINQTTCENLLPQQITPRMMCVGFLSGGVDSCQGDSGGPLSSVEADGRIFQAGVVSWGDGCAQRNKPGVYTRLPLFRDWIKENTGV

[6] = molecular target: T4, Neutrophil elastase (Homo sapiens) (UniProt P08246); assay: Inhibition of elastase (unknown origin) at 10 uM relative to control; summary of the method: as §1
T4 sequence (whole entry): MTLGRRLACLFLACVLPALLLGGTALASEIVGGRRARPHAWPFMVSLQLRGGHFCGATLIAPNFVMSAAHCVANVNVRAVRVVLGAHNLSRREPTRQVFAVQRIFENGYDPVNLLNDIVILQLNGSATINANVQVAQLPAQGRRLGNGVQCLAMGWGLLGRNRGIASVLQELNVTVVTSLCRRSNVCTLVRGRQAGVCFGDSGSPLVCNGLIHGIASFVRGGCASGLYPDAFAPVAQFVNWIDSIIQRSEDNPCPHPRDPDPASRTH

[7] = molecular target: Urokinase-type plasminogen activator (Homo sapiens, UniProt P00749); assay: Inhibition of recombinant C-terminal His10-tagged human uPA (M1 to L431 residues) expressed in mouse NS0 cells using Z-GGR-AMC as substrate after 15 mins by manual fluorescence assay

Coagulation factor X (Homo sapiens), sequence (P00742 41-179 limits assumed): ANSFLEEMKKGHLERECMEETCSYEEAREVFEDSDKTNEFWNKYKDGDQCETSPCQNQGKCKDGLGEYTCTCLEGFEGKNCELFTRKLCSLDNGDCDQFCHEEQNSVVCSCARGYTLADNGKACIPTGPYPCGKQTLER
Coagulation factor X (Homo sapiens), sequence (P00742 235-488 limits assumed): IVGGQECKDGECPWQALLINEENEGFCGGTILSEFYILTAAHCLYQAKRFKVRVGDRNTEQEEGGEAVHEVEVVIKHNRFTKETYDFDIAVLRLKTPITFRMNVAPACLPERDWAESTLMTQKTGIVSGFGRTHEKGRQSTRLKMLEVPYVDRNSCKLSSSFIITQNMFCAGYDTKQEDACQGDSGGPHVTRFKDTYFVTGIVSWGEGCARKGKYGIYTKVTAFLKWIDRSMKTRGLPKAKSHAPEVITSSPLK

SMILES: Cc1ccc(S(=O)(=O)N[C@@H](C(=O)Nc2ccc(C(=N)N)cc2)C2CCCCC2)cc1
- inhibition (Tryptase (Homo sapiens)): 52%
- inhibition [1]: < 10%
- inhibition [2]: 12%
- half-life at 3 µM [3]: 1.23 h
- inhibition (Chymase (Homo sapiens)): < 10%
- inhibition [4]: < 10%
- inhibition [5]: < 10%
- inhibition [6]: < 10%
- IC50 [7]: 10 to 1950 µM

SMILES: Cc1ccc(S(=O)(=O)N[C@@H](C(=O)Nc2ccc(C(=N)N)cc2)c2ccccc2)cc1
- inhibition (Tryptase (Homo sapiens)): 27%
- inhibition [1]: < 10%
- inhibition [2]: 44%
- half-life at 3 µM [3]: 1.8 h
- inhibition (Chymase (Homo sapiens)): < 10%
- inhibition [4]: < 10%
- inhibition [5]: < 10%
- inhibition [6]: < 10%
- IC50 [7]: 140 µM

SMILES: N=C(N)c1ccc(NC(=O)[C@H](NS(=O)(=O)c2ccc(F)cc2)C2CCCCC2)cc1
- inhibition (Tryptase (Homo sapiens)): 40%
- inhibition [1]: < 10%
- inhibition [2]: 10%
- half-life at 3 µM [3]: 0.8 h
- inhibition (Chymase (Homo sapiens)): < 10%
- inhibition [4]: < 10%
- inhibition [5]: < 10%
- inhibition [6]: < 10%
- IC50 [7]: 280 µM
